Series [1] concerns the target Mitogen-activated protein kinase kinase kinase 9 (Homo sapiens) (UniProt P80192). The series is described as follows: Inhibition of MAP3K9 (unknown origin) at 1 uM relative to control.
Series [2] concerns the target Proto-oncogene tyrosine-protein kinase Src (Homo sapiens) (UniProt P12931). The series is described as follows: Inhibition of SRC (unknown origin) at 1 uM relative to control.
Series [3] can be described thus: Half life in Sprague-Dawley rat at 10 mg/kg, po administered via gavage by LC-MS/MS analysis. The format is ADME, organism-based. The conditions noted are these: in vivo. The method in brief: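 Male Sprague-Dawley rats (200-240 g) were dosed either by tail vein at 1 mg/kg in 2% DMSO/20% PEG400/78% buffered saline or by oral gavage at 10 mg/kg in 0.5% methylcellulose. Blood was drawn by orbital sinus puncture at 2 min to 24 h into heparin, and plasma was analysed by LC/MS/MS in SRM mode. Parameters came from non-compartmental analysis.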

Series [4] addresses Insulin receptor-related protein (Homo sapiens) (UniProt P14616). The series is described as follows: Inhibition of INSRR (unknown origin) at 1 uM relative to control.
A short description of series [5]: MRT in Sprague-Dawley rat at 10 mg/kg, po administered via gavage by LC-MS/MS analysis. The format is ADME, organism-based. The conditions noted are these: in vivo. The method in brief: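 Male Sprague-Dawley rats (200-240 g) received 1 mg/kg by tail-vein injection in 2% DMSO, 20% PEG400 and 78% buffered saline, or 10 mg/kg by oral gavage in 0.5% methylcellulose. Orbital sinus blood was drawn into heparinized tubes at 2, 5, 15 and 30 min and at 1, 2, 4, 8, 12 and 24 h, then centrifuged. Plasma was measured by LC/MS/MS in SRM mode, with non-compartmental analysis.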

The target of series [6] is cGMP-dependent protein kinase 1 (Homo sapiens) (UniProt Q13976). The series is described as follows: Inhibition of PRKG1 (unknown origin) at 1 uM relative to control.
The nature of series [7]: AUC (0 to 24 hrs) in Sprague-Dawley rat at 1 mg/kg, iv by LC-MS/MS analysis. More on the design: time < 24 hr, dose 1 mg/kg, route intravenous. The conditions noted are these: in vivo. It counts as ADME, organism-based.
Series [8] addresses CDK2/Cyclin A2 (Homo sapiens) (UniProt P24941+P20248). The series is described as follows: Inhibition of CDK2/cyclin A (unknown origin) at 1 uM relative to control. The format is protein-complex assay.

In general, inhibition refers to the relative decrease from the control value, in per cent. The half-life is the time in which the quantity being followed falls by half. Higher therefore signals slow loss. As a reminder, the MRT is the average time that molecules of a dose stay in the body. A word on the AUC(0-t): it is exposure summed from dosing to a finite time, without extrapolation to infinity.

Molecules are shown by their SMILES.

Chain of cGMP-dependent protein kinase 1 (Homo sapiens) (Q13976 whole entry): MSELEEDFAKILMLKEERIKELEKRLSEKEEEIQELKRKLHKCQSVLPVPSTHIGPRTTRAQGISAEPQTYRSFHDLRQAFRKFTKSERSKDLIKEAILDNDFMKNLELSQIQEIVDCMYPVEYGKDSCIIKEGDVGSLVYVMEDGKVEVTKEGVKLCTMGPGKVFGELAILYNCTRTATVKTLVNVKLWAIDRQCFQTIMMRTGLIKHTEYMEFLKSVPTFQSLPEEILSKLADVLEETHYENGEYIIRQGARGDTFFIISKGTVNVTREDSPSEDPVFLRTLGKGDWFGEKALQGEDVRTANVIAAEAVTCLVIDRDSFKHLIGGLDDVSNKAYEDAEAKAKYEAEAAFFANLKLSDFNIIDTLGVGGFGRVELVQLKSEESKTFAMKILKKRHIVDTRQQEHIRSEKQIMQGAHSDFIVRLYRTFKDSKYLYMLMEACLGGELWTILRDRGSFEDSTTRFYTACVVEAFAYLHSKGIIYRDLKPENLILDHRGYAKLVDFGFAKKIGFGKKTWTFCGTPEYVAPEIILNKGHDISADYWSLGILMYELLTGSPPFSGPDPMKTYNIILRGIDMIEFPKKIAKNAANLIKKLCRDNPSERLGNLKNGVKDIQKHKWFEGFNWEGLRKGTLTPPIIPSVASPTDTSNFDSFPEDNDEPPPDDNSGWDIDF
Chain of Insulin receptor-related protein (Homo sapiens) (P14616 27-742 limits assumed): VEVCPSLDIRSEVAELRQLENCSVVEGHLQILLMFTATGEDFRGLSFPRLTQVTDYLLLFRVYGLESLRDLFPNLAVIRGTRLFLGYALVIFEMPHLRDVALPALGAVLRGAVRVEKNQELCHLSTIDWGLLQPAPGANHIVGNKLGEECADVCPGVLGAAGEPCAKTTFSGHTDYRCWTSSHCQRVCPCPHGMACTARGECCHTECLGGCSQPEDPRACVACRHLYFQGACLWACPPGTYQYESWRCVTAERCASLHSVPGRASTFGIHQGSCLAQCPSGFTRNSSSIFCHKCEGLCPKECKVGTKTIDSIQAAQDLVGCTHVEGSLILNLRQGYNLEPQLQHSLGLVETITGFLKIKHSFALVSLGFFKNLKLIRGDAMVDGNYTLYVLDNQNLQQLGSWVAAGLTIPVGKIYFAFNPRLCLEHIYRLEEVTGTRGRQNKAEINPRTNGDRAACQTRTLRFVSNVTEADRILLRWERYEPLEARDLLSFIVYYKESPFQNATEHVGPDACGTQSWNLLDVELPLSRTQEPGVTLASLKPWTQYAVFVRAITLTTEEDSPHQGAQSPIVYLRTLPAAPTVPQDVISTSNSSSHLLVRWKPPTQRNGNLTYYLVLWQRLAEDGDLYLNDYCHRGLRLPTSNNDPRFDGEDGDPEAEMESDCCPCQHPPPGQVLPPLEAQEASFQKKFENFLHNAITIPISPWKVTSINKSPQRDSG
Chain of Insulin receptor-related protein (Homo sapiens) (P14616 747-1297 limits assumed): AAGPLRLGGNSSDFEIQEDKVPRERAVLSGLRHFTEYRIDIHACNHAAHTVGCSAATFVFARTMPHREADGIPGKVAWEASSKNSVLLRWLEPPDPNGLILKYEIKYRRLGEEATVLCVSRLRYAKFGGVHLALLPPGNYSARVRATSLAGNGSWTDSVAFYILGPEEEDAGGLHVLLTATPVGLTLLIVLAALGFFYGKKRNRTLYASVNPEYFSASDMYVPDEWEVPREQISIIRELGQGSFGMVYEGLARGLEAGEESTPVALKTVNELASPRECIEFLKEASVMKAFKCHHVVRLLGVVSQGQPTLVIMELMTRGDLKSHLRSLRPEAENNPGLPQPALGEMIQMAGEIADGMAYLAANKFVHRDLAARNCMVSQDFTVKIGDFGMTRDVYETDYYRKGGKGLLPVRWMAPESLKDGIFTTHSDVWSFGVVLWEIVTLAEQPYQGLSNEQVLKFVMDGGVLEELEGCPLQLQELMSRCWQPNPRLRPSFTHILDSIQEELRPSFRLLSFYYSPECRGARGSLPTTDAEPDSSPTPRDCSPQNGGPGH
Chain of Mitogen-activated protein kinase kinase kinase 9 (Homo sapiens) (P80192 whole entry, looked up): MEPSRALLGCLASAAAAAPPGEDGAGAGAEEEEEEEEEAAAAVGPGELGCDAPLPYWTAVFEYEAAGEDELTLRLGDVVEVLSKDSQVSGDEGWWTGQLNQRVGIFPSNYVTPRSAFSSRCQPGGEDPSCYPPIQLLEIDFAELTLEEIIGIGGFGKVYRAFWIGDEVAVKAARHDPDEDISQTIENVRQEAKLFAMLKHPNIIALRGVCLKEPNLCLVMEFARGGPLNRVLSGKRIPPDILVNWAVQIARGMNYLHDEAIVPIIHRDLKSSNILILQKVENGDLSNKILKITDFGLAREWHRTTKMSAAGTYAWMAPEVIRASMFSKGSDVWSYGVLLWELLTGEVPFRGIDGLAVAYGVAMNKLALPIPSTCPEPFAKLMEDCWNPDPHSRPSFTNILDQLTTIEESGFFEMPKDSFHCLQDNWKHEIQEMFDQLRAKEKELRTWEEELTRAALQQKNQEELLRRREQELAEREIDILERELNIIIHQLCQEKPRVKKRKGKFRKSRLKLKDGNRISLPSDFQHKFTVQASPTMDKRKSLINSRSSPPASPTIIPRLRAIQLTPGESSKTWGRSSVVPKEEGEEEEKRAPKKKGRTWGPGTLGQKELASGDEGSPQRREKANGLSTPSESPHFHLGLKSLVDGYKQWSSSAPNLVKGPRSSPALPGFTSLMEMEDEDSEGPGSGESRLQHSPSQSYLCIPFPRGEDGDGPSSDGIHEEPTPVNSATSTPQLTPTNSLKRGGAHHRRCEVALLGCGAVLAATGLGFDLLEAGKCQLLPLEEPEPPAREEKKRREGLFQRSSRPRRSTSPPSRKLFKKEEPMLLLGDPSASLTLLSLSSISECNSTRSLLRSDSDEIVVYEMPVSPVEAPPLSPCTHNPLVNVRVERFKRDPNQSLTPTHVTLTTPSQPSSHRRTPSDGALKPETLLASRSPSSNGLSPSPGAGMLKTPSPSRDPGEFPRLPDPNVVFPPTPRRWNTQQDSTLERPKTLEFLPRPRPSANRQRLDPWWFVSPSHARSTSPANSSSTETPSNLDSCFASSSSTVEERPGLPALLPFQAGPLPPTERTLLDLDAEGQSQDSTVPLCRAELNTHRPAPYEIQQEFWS
Chain of Proto-oncogene tyrosine-protein kinase Src (Homo sapiens) (P12931 2-536 limits assumed): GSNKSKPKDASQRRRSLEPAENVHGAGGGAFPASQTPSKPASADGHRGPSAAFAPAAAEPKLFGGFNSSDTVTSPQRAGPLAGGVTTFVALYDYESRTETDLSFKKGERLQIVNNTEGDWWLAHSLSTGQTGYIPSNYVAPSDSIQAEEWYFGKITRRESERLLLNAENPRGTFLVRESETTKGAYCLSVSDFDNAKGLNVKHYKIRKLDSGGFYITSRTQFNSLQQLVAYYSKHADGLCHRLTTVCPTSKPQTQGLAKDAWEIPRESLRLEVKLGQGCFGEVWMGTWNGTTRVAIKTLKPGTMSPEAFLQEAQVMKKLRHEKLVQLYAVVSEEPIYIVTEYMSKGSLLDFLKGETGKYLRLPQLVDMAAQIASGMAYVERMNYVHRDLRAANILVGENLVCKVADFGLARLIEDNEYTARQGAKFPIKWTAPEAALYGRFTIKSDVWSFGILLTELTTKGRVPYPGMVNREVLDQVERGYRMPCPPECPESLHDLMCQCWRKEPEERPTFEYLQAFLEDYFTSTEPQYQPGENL

`C=CC(=O)Nc1cc(Nc2nccc(-c3cn4c5c(cccc35)CCC4)n2)c(OC)cc1N(C)CCN(C)C`: the inhibition in series [1] turned out to be 87%; in series [2], 16%; in series [4], 39%; in series [6] it was 5%; in series [8] it was 7%. The same compound gave a half-life in series [3] of 4.1 h. The compound also registered a mean residence time (MRT) in series [5] of 5.7 h. In series [7], this compound gave an exposure AUC(0-t) at 24 h of 190 ng·h/mL.
